Reference: ChEMBL document CHEMBL2390859, “Solid phase synthesis and biological evaluation of probestin as an angiogenesis inhibitor” (Bioorg Med Chem Lett, 2013)
The source made the active and inactive calls.

Tests used:
[1] = test system: MDA-MB-435; assay: Antitumor activity against human MDA-MB-435 cells xenografted in chicken embryo chorioallantoic membrane assessed as inhibition of tumor volume at 20 mg/kg measured after 2 days; assay type: functional, organism-based; set-up: dose 20 mg/kg
Method in brief: (§1)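 Under the vascularized CAM of 10-day-old chicken embryos, 500,000 human breast carcinoma MDA-MB-435 cells were implanted. Embryos were dosed systemically with 20 mg/kg on days one and two. Tumor growth and vascularity were assessed, with 8–10 separate CAMs per group.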

[2] = test system: MDA-MB-435; assay: Antiangiogenic activity in human MDA-MB-435 cells xenografted in chicken embryo chorioallantoic membrane assessed as inhibition of blood vessel formation at 20 mg/kg measured after 2 days; assay type: functional, organism-based; set-up: dose 20 mg/kg; method in brief: as §1
[3] = test system: Gallus gallus; assay: Antiangiogenic activity in chicken embryo chorioallantoic membrane assessed as inhibition of VEGF-induced blood vessel formation at 25 uM applied topically to filter paper surface after 48 hrs by stereo microscopic analysis; assay type: functional, tissue-based
Method in brief: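 CAM of 10-day-old chicken embryos; angiogenesis induced with filter discs soaked in VEGF, test agent applied alongside. 8–10 separate CAMs per group.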

[4] = Acute toxicity in ip dosed CDF mouse; assay type: organism-based; conditions: in vivo
[5] = Toxicity in ip dosed BalbC mouse assessed as body weight loss administered 3 times per week measured over 6 weeks; assay type: organism-based; conditions: in vivo
Method in brief: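 Female BalbC mice, 10 weeks old and healthy, in groups of four, dosed ip at 50, 100, 200 and 300 mg/kg three times weekly. Body weight was tracked over 6 weeks, with observation for acute distress during the first 96 h after injection. MTD was defined as significant weight loss over 6 weeks (P <0.05, one-way ANOVA with Neuman–Keuls post test).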

[6] = test system: Mus musculus; assay: Toxicity in BalbC mouse assessed as body weight loss at 50 to 200 mg/kg, ip administered 3 times per week measured over 6 weeks; assay type: organism-based; set-up: dose 50-200 mg/kg, route intraperitoneal; conditions: in vivo, 1008 h
Method in brief: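 Healthy female BalbC mice, 10 weeks old, in groups of four, dosed intraperitoneally at 50, 100, 200 or 300 mg/kg three times weekly. Weights were tracked over 6 weeks and acute distress was watched for during the first 96 h. Significant weight loss over 6 weeks (P <0.05, one-way ANOVA with Neuman–Keuls post test) was the MTD criterion.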

[7] = Toxicity in chicken embryo chorioallantoic membrane assessed as effect on blood vessel at 10 uM applied topically to filter paper surface after 48 hrs by stereo microscopic analysis; assay type: tissue-based, Gallus gallus; conditions: in vivo
[8] = species on record: Gallus gallus; conditions: Chorioallantoic membrane, 10 uM

Structure (SMILES) | inhibition [1] | inhibition [2] | inhibition [3] | LD50 [4] [mg/kg] | MTD at 1008 h [5] [mg/kg] | Activity [6] | Activity [7] | inhibition [8]
CC(C)C[C@H](NC(=O)[C@@H](O)[C@H](N)Cc1ccccc1)C(=O)O | Active | Active |  |  |  |  |  | 
CCN(CC)CCNC(=O)c1c(C)[nH]c(/C=C2\C(=O)Nc3ccc(F)cc32)c1C | Active | Active | Active |  |  |  |  | 
CC(C)C[C@H](NC(=O)[C@@H](O)[C@H](N)Cc1ccccc1)C(=O)N1CCC[C@H]1C(=O)N1CCC[C@H]1C(=O)O [PROBESTIN] | Active | Active |  | > 250 | 300 | Non-toxic | Non-toxic | Active
